Shown are actives, neighbours in structure and some others; about 2.6% of the full set was active somewhere.
SENP8 block-1: human SENP8 protease inhibitors, primary screen, biochemical, fluorescence, Nedd8 protein substrate, uHTS; Sentrin-specific protease 8 (Homo sapiens), Q96LD8; recombinant SENP8; inhibition, % at 20 µM; hit rate 0.64% among 360,000; in the data active = inhibition mostly above about 40%, no sharp cut-off; inactive = mostly below about 27%
Platelet DG rel: inhibitors of platelet dense granule secretion, primary screen, cell-based, MLPCN, human platelets; human platelet-rich plasma, SFLLRN dense granule ATP release, luminescence; hit rate 0.22% among 300,000; AID 1663, 2009; inhibition, %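 (compounds screened at 7.5 µM in platelet-rich plasma)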;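 active = mean replicate score, as percent of positive control, at or above 50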
SENP1 inh: human SENP1 catalytic domain inhibitors, primary screen, biochemical, FRET, uHTS. Sentrin-specific protease 1 (Homo sapiens), Q9P0U3. recombinant SENP1 catalytic domain, CyPet-SUMO1-YPet FRET cleavage. inhibition, % at 10 µM. hit rate 0.21% among 360,000;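 active = inhibition at least 30% at 10 µM, raw YFP signal under a set limit, fluorescence ratio 0.5 to 1.5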;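 also: 0% = enzyme with DMSO and 100% = no enzyme wells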
Target sequence (Q9P0U3 419-644 limits assumed): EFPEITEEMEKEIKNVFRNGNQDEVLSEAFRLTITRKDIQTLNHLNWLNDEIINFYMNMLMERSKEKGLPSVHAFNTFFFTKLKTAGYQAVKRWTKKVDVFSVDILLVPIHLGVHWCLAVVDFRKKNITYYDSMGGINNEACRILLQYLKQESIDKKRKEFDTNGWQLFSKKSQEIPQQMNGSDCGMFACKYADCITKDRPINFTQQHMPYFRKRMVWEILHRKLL
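System: Recombinant human SENP1 catalytic domain, His6-tagged | Incubation: Enzyme reaction for 50 min at room temperature, dark | Medium: Tris pH 8 with BME, BSA, NP40 and catalase | Also added: 25 nM SUMO1 FRET substrate | Compound: 10 µM single point, 0.5% DMSO | Measured by: FRET fluorescence in CFP and YFP emission channels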
SENP8 block-2: SENP8 protease inhibitors, primary screen, biochemical, luminescence; inhibition, % at 10 µM; purified SENP8, Z-RLRGG-aminoluciferin cleavage; AID 2540, 2010; hit rate 1.2% among 330,000; in the data active = inhibition above about 50%
SENP6 inh: SENP6 protease inhibitors, primary screen, biochemical, luminescence, uHTS | inhibition, % at 10 µM | hit rate 1.8% among 330,000 | Recombinant SENP6 catalytic domain, aminoluciferin luminescence | Sentrin-specific protease 6 (Homo sapiens), Q9GZR1;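 active = inhibition above about 50% at the single tested dose, limit read from the data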;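 also: plate controls were DMSO wells with enzyme for no effect and DMSO wells lacking enzyme for full effect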
SENP7 block: SENP7 protease inhibitors, primary screen, biochemical, luminescence, uHTS; hit rate 1.5% among 330,000; Sentrin-specific protease 7 (Homo sapiens), Q9BQF6; AID 434973, 2010; inhibition, % at 5 µM; recombinant SENP7, Z-RLRGG-aminoluciferin luminescence, 40 min;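 active = inhibition above about 50% at the single test dose, limit read from the data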;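 also: plate controls were DMSO with enzyme for no effect and no enzyme buffer wells for full effect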
Target sequence (Q9BQF6 706-1050 limits assumed): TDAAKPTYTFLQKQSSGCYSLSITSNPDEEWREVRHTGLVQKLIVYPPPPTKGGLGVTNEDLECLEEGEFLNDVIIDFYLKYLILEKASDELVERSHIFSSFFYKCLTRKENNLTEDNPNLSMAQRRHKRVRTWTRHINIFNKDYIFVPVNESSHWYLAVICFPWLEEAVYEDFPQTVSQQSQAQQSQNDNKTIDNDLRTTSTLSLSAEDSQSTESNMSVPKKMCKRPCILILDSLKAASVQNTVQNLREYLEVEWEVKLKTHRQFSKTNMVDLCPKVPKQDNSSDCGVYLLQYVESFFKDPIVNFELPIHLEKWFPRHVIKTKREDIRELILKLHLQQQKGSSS
SENP8 conf: human SENP8 protease inhibitors, confirmation, biochemical, Nedd8 protein substrate, single concentration | shares compounds with SENP8 block-1 | purified SENP8, Nedd8-AMC/pro-Nedd8 cleavage fluorescence, 30 min | inhibition, % at 25 µM | hit rate 15% among 1,400; in the data active = inhibition mostly above about 39%, no sharp cut-off; inactive = mostly below about 34%
The depositor's hits bear a star; x = no result shown.

SMILES	SENP8 block-1	Platelet DG rel	SENP1 inh	SENP8 block-2	SENP6 inh	SENP7 block	SENP8 conf
CCOc1ccccc1NC(=O)CSc1ccc2nnc(-c3cccnc3)n2n1	-4	-21	-1	1	3	-2	x
CCc1ccc(O)c(-c2cc(C(=O)Nc3cccnc3)[nH]n2)c1	25	2	3	-7	-10	-4	x
O=[N+]([O-])c1ccccc1NC1CCN(Cc2ccccc2)CC1	44*	15	1	1	-16	11	20
COc1ccc(Nc2nc(N)nc(CN3CCc4ccccc4C3)n2)cc1	44*	9	-3	7	6	6	29
O=C(O)/C=C/C(=O)Nc1ccc(O)cc1	81*	0	20	-4	-10	-4	31
COCc1ccc(CN2CCC(C(=O)Nc3cccc(-c4cccc(Cl)c4)c3)CC2)o1	5	-2	-2	-7	-13	-4	x
Cc1[nH][nH]c(=O)c1C(c1ccc(-c2cccc(C(=O)O)c2)o1)c1c(C)[nH][nH]c1=O	52*	-2	0	19	39	16	70*
CSc1ncccc1C(=O)N1CCCC(C(=O)c2cc(F)ccc2F)C1 (stereo not given)	57*	-2	5	1	-4	0	10
O=C(O)Cn1c2c(c3ccccc31)CCCC2	-108	7	3	3	-7	7	x
Cc1cccc(C(=O)Nc2ccc(N3CCN(C(=O)c4ccco4)CC3)cc2)c1	14	-2	1	1	0	5	x
CCOCCSc1nc2c(c(=O)[nH]c(=O)n2C)n1CCCc1ccccc1	44*	4	3	1	-2	12	34
CCOc1ccc(NC(=O)CCn2c(=S)oc3ccccc32)cc1	21	2	2	-1	5	9	x
COC1=CC(=O)C=C(OC)C1=O	22	x	-1	x	x	x	x
CCOc1cc(C(c2c(C)[nH][nH]c2=O)c2c(C)[nH][nH]c2=O)ccc1O	47*	4	3	6	-4	9	53*
C=CCn1c(/N=C/c2ccc(OC)cc2)nc2ccccc21	24	-1	0	-4	34	-6	x
COc1ccc(NC(=S)NC(NC(=O)c2cccc(C)c2)C(Cl)(Cl)Cl)c([N+](=O)[O-])c1 (stereo not given)	42*	x	3	-4	-12	0	8
CC(=O)Nc1ccc(C(=O)OCC(=O)NC2CCCCCCC2)cc1	7	-1	2	2	5	10	x
Cc1ccc(C(=O)NCc2ccccn2)c(Cl)c1	41*	9	1	-6	3	-5	22
O=C(Nc1ccccc1)c1ccccc1NC(=O)c1ccccc1C(=O)O	-225	0	2	-18	-8	-12	x
CCOc1ccc(N=Nc2c(=O)[nH]n3c(=O)c4c([nH]c23)CCCC4)cc1	54*	3	8	-8	-15	-2	10
CCCOc1ccc(CCC(=O)N/N=C/c2ccco2)cc1	44*	-1	5	5	-11	4	17
O=C(COC(=O)CCC(=O)c1cccs1)Nc1ccc(S(=O)(=O)N2CCOCC2)cc1	1	4	4	-1	-24	-3	x
CCSc1nnc(NC(=O)C2CCCN(S(=O)(=O)c3cnc[nH]3)C2)s1 (stereo not given)	-3	-4	4	1	1	4	x
O=[N+]([O-])c1cc([N+](=O)[O-])c(Oc2cc(F)ccc2F)cc1NN1CCCCC1	55*	-5	4	-5	0	-3	22
O=C(Cn1c(=O)n(Cc2ccccc2)c(=O)c2cc(Cl)ccc21)NCC1CCCO1 (stereo not given)	-2	2	1	-10	-7	-9	x
SMILES	SENP8 block-1	Platelet DG rel	SENP1 inh	SENP8 block-2	SENP6 inh	SENP7 block	SENP8 conf
Cc1ccc(S(=O)(=O)Cn2nnnc2C(c2ccc(F)cc2)N2CCCCC2)cc1 (stereo not given)	7	5	2	-3	4	5	x
COc1ccc(-c2cc(C(F)(F)F)c3c(=O)n(-c4ccccc4)[nH]c3n2)cc1	41*	2	3	23	46	4	32
CN(C)c1ccc(NC(=O)CSc2nc3c(c(=O)[nH]2)CCCC3)cc1	45*	-1	1	4	13	3	18
COc1ccc(-c2cn(CCC(=O)O)c(-c3ccncc3)n2)cc1	-132	x	4	-10	-9	-1	x
CN1CCC2(CC1)N=C(c1ccc(F)cc1)C(=S)N2C(=O)c1ccccc1	55*	1	0	0	19	2	39*
CCn1cc(/C=C/C(=O)Nc2ccn(Cc3c(F)c(F)cc(F)c3F)n2)cn1	29*	-9	1	13	7	1	66*
Clc1ccc(OCc2cn3ccccc3n2)c2ncccc12	-60	0	-2	-1	-8	0	x
O=C(CN1C(=O)C(=O)N(Cc2ccccc2)C1=O)Nc1cc(Cl)cc(Cl)c1	0	3	2	-3	-17	-1	x
CC(NC(=O)[C@H](NC(=O)[C@@H]1Cc2ccccc2CN1)c1ccccc1)c1ccccc1 (stereo not given in full)	41*	-3	1	4	-5	2	9
O=[N+]([O-])c1ccc(C=NNC(=S)NN=Cc2ccc([N+](=O)[O-])cc2)cc1	70*	x	6	x	x	x	13
Cc1ccc(C(=O)C(C)OC(=O)CCN=C2NS(=O)(=O)c3ccccc32)cc1 (stereo not given)	46*	-13	1	-8	-13	1	-4
CCOC(=O)C1CCN(S(=O)(=O)c2ccc(-c3cc(C(F)(F)F)n(C)n3)s2)CC1	52*	3	2	-2	-9	-1	35
O=C1N/C(=C\c2ccccc2)c2ccccc21	-130	2	1	-19	14	1	x
COc1ccc(C(=O)Oc2ccc(Br)cc2C(=S)N2CCOCC2)cc1	17	-20	3	-2	-1	6	x
Cc1cccc2cc(CN(Cc3ccco3)C(=O)c3cccs3)c(=O)[nH]c12	-60	2	0	8	5	1	x
O=C1c2cc([N+](=O)[O-])cc3cc([N+](=O)[O-])cc(c23)C(=O)N1c1ccccn1	43*	5	2	x	x	x	35
CCOC(=O)c1cn2nc(N3CCCC3)ccc2n1	-187	13	2	-3	7	40	x
O=C(Cc1cccs1)N1CCC(c2nc3c(nnn3Cc3ccccc3Cl)c(=O)[nH]2)CC1	12	1	2	6	-3	10	x
